Laboratory results published in ChEMBL document CHEMBL1136923, “Highly potent, orally available anti-inflammatory broad-spectrum chemokine inhibitors” (J Med Chem, 2009).

Tests used:
[1] = target: T1, C5a anaphylatoxin chemotactic receptor 1 (Homo sapiens) (UniProt P21730); assay: Antagonist activity at C5a receptor in human PMNC assessed as inhibition of C5a-induced chemotaxis at 100 nM after 2 hrs by microtiter format trans-well migration assay; assay type: functional
T1 sequence (whole entry): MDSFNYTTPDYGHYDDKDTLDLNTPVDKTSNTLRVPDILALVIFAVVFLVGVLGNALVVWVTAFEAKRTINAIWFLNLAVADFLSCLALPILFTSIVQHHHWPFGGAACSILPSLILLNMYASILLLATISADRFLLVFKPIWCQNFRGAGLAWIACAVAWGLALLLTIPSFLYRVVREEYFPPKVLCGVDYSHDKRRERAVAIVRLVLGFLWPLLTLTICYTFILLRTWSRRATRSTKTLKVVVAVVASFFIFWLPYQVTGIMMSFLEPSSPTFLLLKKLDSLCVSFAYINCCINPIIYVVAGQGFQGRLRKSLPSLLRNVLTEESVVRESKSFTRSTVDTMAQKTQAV
Procedure, shortened: (§1)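 Microtiter trans-well migration assay in Gey's balanced salt solution with 1 mg/mL endotoxin-free BSA, no fetal calf serum. Migration ran 2 h at 37 °C. Compounds dissolved in DMSO and added to both top and bottom compartments, final DMSO 1%.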

[2] = target: C-X-C chemokine receptor type 4 (Homo sapiens) (UniProt P61073); assay: Antagonist activity at CXCR4 in human THP1 cells assessed as inhibition of CXCL12-induced chemotaxis after 2 hrs by microtiter format trans-well migration assay; assay type: functional, cell-based; details: THP-1; procedure, shortened: as §1
Sequence of C-X-C chemokine receptor type 4 (Homo sapiens) (P61073 whole entry): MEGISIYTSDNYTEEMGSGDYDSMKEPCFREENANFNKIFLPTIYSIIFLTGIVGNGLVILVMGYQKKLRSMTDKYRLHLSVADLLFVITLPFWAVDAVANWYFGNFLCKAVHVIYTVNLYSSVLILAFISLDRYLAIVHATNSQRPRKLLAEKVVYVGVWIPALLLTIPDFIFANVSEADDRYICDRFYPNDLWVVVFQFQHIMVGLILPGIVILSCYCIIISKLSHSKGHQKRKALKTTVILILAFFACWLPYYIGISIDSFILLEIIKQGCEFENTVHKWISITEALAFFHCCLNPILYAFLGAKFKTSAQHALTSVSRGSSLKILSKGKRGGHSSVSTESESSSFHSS

[3] = Clearance in Sprague-Dawley rat at 1 mg/kg, iv administered as single dose; assay type: ADME, organism-based; set-up: dose 1 mg/kg, route intravenous; details: in vivo
Procedure, shortened: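 Male Sprague-Dawley rats, three per compound, receive a single intravenous dose in 5% DMSO in 0.9% saline. Food and water are given ad libitum. Plasma is taken at 5, 15, 30, 60, 120, 180, 240 and 480 min. Drug is measured by LC/MS/MS after extraction with 0.1% formic acid in acetonitrile. The curve is back-extrapolated to time zero assuming an initial volume of 0.26 L/kg.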

[4] = AUC (0 to t) in Sprague-Dawley rat at 1 mg/kg, iv administered as single dose; assay type: ADME, organism-based, Plasma; set-up: dose 1 mg/kg, route intravenous; details: Sprague-Dawley, plasma
Procedure, shortened: (§2)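 Male Sprague-Dawley rats, three per compound per route, single dose. IV vehicle 5% DMSO in 0.9% saline; oral gavage vehicle 1% carboxymethylcellulose in 0.9% saline; fed ad libitum. Plasma taken 5–480 min post-dose, extracted with 0.1% formic acid in acetonitrile, quantified by LC/MS/MS (positive mode). AUC(0–t) by linear/log trapezoidal rule; IV curve back-extrapolated assuming initial volume 0.26 L/kg.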

Mus musculus [5] = assay: Antiinflammatory activity in mouse assessed as inhibition of LPS-induced TNFalpha upregulation at 0.0025 mg, po measured 2 hrs after LPS challenge; assay type: functional
Procedure, shortened: (§3)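 Murine sublethal endotoxemia: LPS given intraperitoneally, with serum TNF-α measured 2 h after the LPS injection as the end point. Compound was given subcutaneously or orally. Vehicle was 0.6% DMSO and 1% carboxymethylcellulose (final concentrations) in sterile water. Effect is reported as % relative to control.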

Mus musculus [6] = assay: Antiinflammatory activity in mouse assessed as inhibition of LPS-induced TNFalpha upregulation at 0.0025 ug, sc measured 2 hrs after LPS challenge; assay type: functional; procedure, shortened: as §3
[7] = Antagonist activity at Interleukin-8 receptor in human PMNC assessed as inhibition of CXCL8-induced chemotaxis at 1 nM after 2 hrs by microtiter format trans-well migration assay; assay type: functional; procedure, shortened: as §1
[8] = AUC (0 to t) in Sprague-Dawley rat at 3 mg/kg, po administered as single dose; assay type: ADME, organism-based; set-up: dose 3 mg/kg, route oral; details: plasma; procedure, shortened: as §2
Mus musculus [9] = assay: Antiinflammatory activity in mouse assessed as inhibition of LPS-induced TNFalpha upregulation at 0.025 mg, sc measured 2 hrs after LPS challenge; assay type: functional; procedure, shortened: as §3
[10] = target: C-C chemokine receptor type 2 (Homo sapiens) (UniProt P41597); assay: Antagonist activity at CCR2 in human THP1 cells assessed as inhibition of CCL2-induced chemotaxis after 2 hrs by microtiter format trans-well migration assay; assay type: functional, cell-based; details: THP-1; procedure, shortened: as §1
Sequence of C-C chemokine receptor type 2 (Homo sapiens) (P41597 whole entry, looked up): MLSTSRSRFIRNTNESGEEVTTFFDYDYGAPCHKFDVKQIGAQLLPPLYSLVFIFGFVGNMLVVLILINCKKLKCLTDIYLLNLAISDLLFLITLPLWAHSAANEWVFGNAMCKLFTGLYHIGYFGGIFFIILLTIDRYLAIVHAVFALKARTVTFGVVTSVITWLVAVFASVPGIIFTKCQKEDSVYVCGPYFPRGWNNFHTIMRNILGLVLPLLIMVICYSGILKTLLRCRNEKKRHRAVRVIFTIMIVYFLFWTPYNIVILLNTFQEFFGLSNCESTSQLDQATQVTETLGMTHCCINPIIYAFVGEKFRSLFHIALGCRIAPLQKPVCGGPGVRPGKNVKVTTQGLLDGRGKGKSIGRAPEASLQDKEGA

[11] = target: C-C chemokine receptor type 5 (Homo sapiens) (UniProt P51681); assay: Antagonist activity at CCR5 in human THP1 cells assessed as inhibition of CCL5-induced chemotaxis at 1 nM after 2 hrs by microtiter format trans-well migration assay; assay type: functional, cell-based; details: THP-1; procedure, shortened: as §1
Sequence of C-C chemokine receptor type 5 (Homo sapiens) (P51681 whole entry, looked up): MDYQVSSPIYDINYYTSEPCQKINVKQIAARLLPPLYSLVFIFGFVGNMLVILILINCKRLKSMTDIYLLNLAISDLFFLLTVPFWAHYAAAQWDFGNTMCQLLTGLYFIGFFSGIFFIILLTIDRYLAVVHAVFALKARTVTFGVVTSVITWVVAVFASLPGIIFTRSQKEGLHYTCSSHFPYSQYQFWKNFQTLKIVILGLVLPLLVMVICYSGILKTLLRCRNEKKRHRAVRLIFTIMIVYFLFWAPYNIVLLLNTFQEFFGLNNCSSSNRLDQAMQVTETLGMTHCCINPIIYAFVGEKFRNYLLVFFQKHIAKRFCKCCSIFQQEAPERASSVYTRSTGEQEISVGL

[12] = target: T2, C-C chemokine receptor type 1 (Homo sapiens) (UniProt P32246); assay: Antagonist activity at CCR1 in human THP1 cells assessed as inhibition of CCL3-induced chemotaxis at 100 nM after 2 hrs by microtiter format trans-well migration assay; assay type: functional, cell-based; details: THP-1; procedure, shortened: as §1
T2 sequence (whole entry): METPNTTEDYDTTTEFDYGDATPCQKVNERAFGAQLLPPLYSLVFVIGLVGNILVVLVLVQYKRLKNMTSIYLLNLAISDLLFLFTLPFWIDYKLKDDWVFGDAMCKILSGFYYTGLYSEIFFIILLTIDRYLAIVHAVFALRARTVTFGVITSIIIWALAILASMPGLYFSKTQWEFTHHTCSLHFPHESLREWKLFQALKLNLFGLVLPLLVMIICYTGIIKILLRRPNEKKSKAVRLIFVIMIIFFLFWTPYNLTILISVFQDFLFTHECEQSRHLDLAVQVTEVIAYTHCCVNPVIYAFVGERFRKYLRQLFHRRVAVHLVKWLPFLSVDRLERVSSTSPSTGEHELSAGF

[13] = Antagonist activity at Interleukin-8 receptor in human PMNC assessed as inhibition of CXCL8-induced chemotaxis at 1000 nM after 2 hrs by microtiter format trans-well migration assay; assay type: functional; procedure, shortened: as §1

- ED50 [2]: 1 nM
- clearance [3]: 40 mL/min/kg
- AUC(0-t) [4]: 395 ng·h/mL
- AUC(0-t) [8]: 183 ng·h/mL
- ED50 [10]: 0.09 nM
- inhibition [11]: 56%
- inhibition [12]: 95%
SMILES: CCCCCCCCCCC(C)(C)C(=O)N[C@H]1CCCCNC1=O
- inhibition [1]: 16%
- inhibition (INH) (Mus musculus [5]): 0%
- inhibition (INH) (Mus musculus [6]): 29%
- inhibition at 0.001 µM [7]: 71%
- inhibition (INH) (Mus musculus [9]): 64%
- inhibition at 1 µM [13]: 122%
